Here are results for two compounds from ChEMBL document CHEMBL1275462 (Antimicrob Agents Chemother, 2008).

≈ marks a conversion by molar mass, not a printed value. Calls of active or inactive are those of the source.

Assay [1] has as its system Staphylococcus aureus. Kind of assay: Antimicrobial activity against methicillin-resistant Staphylococcus aureus E2125 by Etest. Format: functional. The gist of the method:
(§1)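 Etest (manufacturer's method) and population analysis: overnight cultures serially diluted and plated on TSA with increasing oxacillin or BPR, CFU counted after 48 h at 37°C. Colonies from subpopulations growing at high oxacillin or BPR were picked, restreaked on antibiotic-free TSA for three passages, then retested by population analysis.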

For assay [2], the system named is Staphylococcus aureus. Description: Antimicrobial activity against methicillin-resistant Staphylococcus aureus HPV107 by Etest. Format: functional. The gist of the method:
as §1

Assay [3] concerns Staphylococcus aureus. Kind of assay: Antimicrobial activity against methicillin-resistant Staphylococcus aureus BK2464 by Etest. Format: functional. The gist of the method:
as §1

The test system of assay [4] is Staphylococcus aureus. Kind of assay: Antimicrobial activity against methicillin-resistant Staphylococcus aureus HDE288 by Etest. It is filed as functional. The essentials: as §1
The test system of assay [5] is Staphylococcus aureus. Kind of assay: Antimicrobial activity against methicillin-resistant Staphylococcus aureus BK2529 by Etest. Format: functional. The gist of the method: as §1
Assay [6] relates to Staphylococcus aureus. Description: Antimicrobial activity against methicillin-resistant Staphylococcus aureus HAR24 by Etest. It is filed as functional. The gist of the method:
as §1

Assay [7] has as its system Staphylococcus aureus. Kind of assay: Antimicrobial activity against methicillin-resistant Staphylococcus aureus HAR22 by Etest. It is filed as functional. The essentials:
as §1

Assay [8] relates to Staphylococcus aureus. Description: Antimicrobial activity against methicillin-resistant Staphylococcus aureus USA300 by Etest. Format: functional. The gist of the method:
as §1

The test system of assay [9] is Staphylococcus aureus. Description: Antimicrobial activity against methicillin-resistant Staphylococcus aureus COL by Etest. Format: functional. The gist of the method: as §1
Assay [10] concerns Staphylococcus aureus. Description: Antimicrobial activity against methicillin-resistant Staphylococcus aureus HU25 by Etest. Format: functional. The essentials: as §1
For assay [11], the system named is Staphylococcus aureus. Description: Antimicrobial activity against methicillin-resistant Staphylococcus aureus E2125 assessed as concentration required for bacterial subpopulation growth. It is filed as functional. The essentials: as §1
In assay [12] the test system is Staphylococcus aureus. Description: Antimicrobial activity against methicillin-resistant Staphylococcus aureus HPV107 assessed as concentration required for bacterial subpopulation growth. Format: functional. The essentials: as §1
Assay [13] has as its system Staphylococcus aureus. Description: Antimicrobial activity against methicillin-resistant Staphylococcus aureus BK2464 assessed as concentration required for bacterial subpopulation growth. Format: functional. The essentials: as §1
Assay [14] relates to Staphylococcus aureus. Description: Antimicrobial activity against methicillin-resistant Staphylococcus aureus HDE288 assessed as concentration required for bacterial subpopulation growth. Format: functional. The essentials: as §1
Assay [15] has as its system Staphylococcus aureus. Kind of assay: Antimicrobial activity against methicillin-resistant Staphylococcus aureus BK2529 assessed as concentration required for bacterial subpopulation growth. Format: functional. The gist of the method:
as §1

Assay [16] relates to Staphylococcus aureus. Kind of assay: Antimicrobial activity against methicillin-resistant Staphylococcus aureus HAR24 assessed as concentration required for bacterial subpopulation growth. It is filed as functional. The essentials: as §1
Assay [17] deals with Staphylococcus aureus. Kind of assay: Antimicrobial activity against methicillin-resistant Staphylococcus aureus HAR22 assessed as concentration required for bacterial subpopulation growth. It is filed as functional. The gist of the method: as §1
Assay [18] deals with Staphylococcus aureus. Kind of assay: Antimicrobial activity against methicillin-resistant Staphylococcus aureus USA300 assessed as concentration required for bacterial subpopulation growth. It is filed as functional. The essentials:
as §1

For assay [19], the system named is Staphylococcus aureus. Kind of assay: Antimicrobial activity against methicillin-resistant Staphylococcus aureus HU25 assessed as concentration required for bacterial subpopulation growth. It is filed as functional. The essentials:
as §1

In assay [20] the test system is Staphylococcus aureus. Description: Antimicrobial activity against methicillin-resistant Staphylococcus aureus E2125 assessed as concentration required for minimum inhibition of oxacillin-resistant subpopulation growth by Etest. Format: functional. The essentials:
as §1

In assay [21] the test system is Staphylococcus aureus. Description: Antimicrobial activity against methicillin-resistant Staphylococcus aureus HPV107 assessed as concentration required for minimum inhibition of oxacillin-resistant subpopulation growth by Etest. Format: functional. The essentials: as §1
For assay [22], the system named is Staphylococcus aureus. Description: Antimicrobial activity against methicillin-resistant Staphylococcus aureus BK2464 assessed as concentration required for minimum inhibition of oxacillin-resistant subpopulation growth by Etest. It is filed as functional. The gist of the method:
as §1

For assay [23], the system named is Staphylococcus aureus. Kind of assay: Antimicrobial activity against methicillin-resistant Staphylococcus aureus HDE288 assessed as concentration required for minimum inhibition of oxacillin-resistant subpopulation growth by Etest. It is filed as functional. The gist of the method:
as §1

In assay [24] the test system is Staphylococcus aureus. Kind of assay: Antimicrobial activity against methicillin-resistant Staphylococcus aureus BK2529 assessed as concentration required for minimum inhibition of oxacillin-resistant subpopulation growth by Etest. Format: functional. The gist of the method:
as §1

The test system of assay [25] is Staphylococcus aureus. Kind of assay: Antimicrobial activity against methicillin-resistant Staphylococcus aureus HAR24 assessed as concentration required for minimum inhibition of oxacillin-resistant subpopulation growth by Etest. It is filed as functional. The essentials: as §1
In assay [26] the test system is Staphylococcus aureus. Kind of assay: Antimicrobial activity against methicillin-resistant Staphylococcus aureus HAR22 assessed as concentration required for minimum inhibition of oxacillin-resistant subpopulation growth by Etest. Format: functional. The gist of the method:
as §1

The subject of assay [27] is Staphylococcus aureus. Kind of assay: Antimicrobial activity against methicillin-resistant Staphylococcus aureus USA300 assessed as concentration required for minimum inhibition of oxacillin-resistant subpopulation growth by Etest. It is filed as functional. The essentials:
as §1

Assay [28] deals with Staphylococcus aureus. Kind of assay: Antimicrobial activity against vancomycin-intermediate Staphylococcus aureus Mu50 by Etest. Format: functional. The gist of the method: (§2)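 Etest and population analysis: overnight cultures plated on TSA with increasing vancomycin, oxacillin or BPR, CFU counted after 48 h at 37°C. For VRSA strains, vancomycin plates also run with constant 1 µg/ml BPR. Vancomycin Etest read after overnight 37°C incubation on TSA with or without 1 µg/ml BPR.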

For assay [29], the system named is Staphylococcus aureus. Description: Antimicrobial activity against vancomycin-intermediate Staphylococcus aureus JH9 obtained from bacteremic patient by Etest. It is filed as functional. The essentials:
as §2

For assay [30], the system named is Staphylococcus aureus. Kind of assay: Antimicrobial activity against vancomycin-resistant Staphylococcus aureus VRS1 by Etest. It is filed as functional. The essentials:
as §2

The subject of assay [31] is Staphylococcus aureus. Description: Antimicrobial activity against oxacillin-resistant Staphylococcus aureus COLVA harboring Tn1546 transposon by Etest. Format: functional. The essentials: as §2
The subject of assay [32] is Staphylococcus aureus. Description: Antimicrobial activity against methicillin-resistant Staphylococcus aureus COL assessed as reduction in viable bacterial titer after 24 hrs in presence of 10 times compound MIC. It is filed as functional.
For assay [33], the system named is Staphylococcus aureus. Description: Bactericidal activity against methicillin-resistant Staphylococcus aureus COL assessed as reduction in viable bacterial titer after 24 hrs at 10 times MIC. It is filed as functional, organism-based. The essentials:
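Time-kill: exponentially growing COL cultures (OD620 0.2, about 10^8 CFU/ml at zero time) given 10× MIC of drug under aerobic conditions. Untreated control. Aliquots taken at intervals, serially diluted, plated on TSA, colonies counted after 48 h at 37°C.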

A further assay concerns the target T1, MecA (Staphylococcus aureus, UniProt Q7DHH4).
T1 sequence (Q7DHH4 whole entry): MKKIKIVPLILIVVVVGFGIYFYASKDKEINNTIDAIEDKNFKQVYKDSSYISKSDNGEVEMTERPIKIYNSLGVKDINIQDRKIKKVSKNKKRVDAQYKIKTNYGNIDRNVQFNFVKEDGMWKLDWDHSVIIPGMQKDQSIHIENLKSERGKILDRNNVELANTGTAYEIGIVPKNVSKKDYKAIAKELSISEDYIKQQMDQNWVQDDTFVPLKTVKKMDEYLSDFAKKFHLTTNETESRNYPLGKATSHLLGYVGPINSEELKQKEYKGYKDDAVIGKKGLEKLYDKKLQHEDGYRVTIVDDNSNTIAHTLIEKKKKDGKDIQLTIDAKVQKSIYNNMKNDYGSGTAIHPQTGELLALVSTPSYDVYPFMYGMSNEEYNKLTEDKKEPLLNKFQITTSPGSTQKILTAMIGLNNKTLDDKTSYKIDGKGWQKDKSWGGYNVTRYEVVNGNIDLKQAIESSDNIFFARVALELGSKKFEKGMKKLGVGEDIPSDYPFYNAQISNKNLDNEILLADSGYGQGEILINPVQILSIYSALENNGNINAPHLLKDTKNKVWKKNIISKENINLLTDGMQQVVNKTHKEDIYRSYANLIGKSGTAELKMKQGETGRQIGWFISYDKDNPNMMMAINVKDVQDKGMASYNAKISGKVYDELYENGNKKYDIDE
Kind of assay: Inhibition of methicillin-resistant Staphylococcus aureus COL PBP2a by competitive assay. Also noted: species or system Staphylococcus aureus subsp. aureus COL. The essentials: (§3)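 Purified soluble PBP 2A (mecA expressed in E. coli, 97% pure) at 0.8 µM, preincubated with drug 30 min at 30°C. Then 20 µM Bocillin FL added for 10 min at 37°C, quenched with SDS-PAGE buffer and boiled. Drug range 0.5–20 µM; for IC50, BPR 0.5–200 µM or oxacillin 5–6,000 µM. Curve fitting.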

The target in assay [34] is T2, MecA (Staphylococcus aureus) (UniProt Q7DHH4).
T2 sequence (whole entry): T1 sequence (Q7DHH4 whole entry)
Kind of assay: Inhibition of methicillin-resistant Staphylococcus aureus 67-O PBP2a by competitive assay.

Assay [35] has as its target T2, MecA (Staphylococcus aureus). Description: Inhibition of methicillin-resistant Staphylococcus aureus COL PBP2a at 10 uM by competitive assay. Particulars: Staphylococcus aureus subsp. aureus COL. The gist of the method: as §3
The target is the same in assay [36]. Kind of assay: Displacement of benzyl-[14C]penicillin from Staphylococcus aureus PBP2a RU130 mutant at 2500 ug/ml by in vitro competitive assay. As to conditions: Staphylococcus aureus subsp. aureus COL. The gist of the method: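 Membranes from PBP 2 insertional mutant RU130 (Tn551 in transpeptidase domain), late exponential phase, 150 µg protein, preincubated with increasing oxacillin or BPR 10 min at 30°C. Then labelled with 20 µg/ml benzyl[14C]penicillin 10 min at 37°C and stopped with excess unlabelled penicillin in SDS. SDS-PAGE with phosphor screen exposure for 2 weeks.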

As a reminder, the MIC is the smallest concentration in the dilution series that meets the test's criterion for growth inhibition. A higher MIC goes with a need for much substance. The IC50 is the concentration that gives 50% inhibition. A word on the inhibition: it is how much of the control response was suppressed. Regarding `Cc1onc(-c2ccccc2)c1C(=O)N[C@@H]1C(=O)N2[C@@H]1SC(C)(C)[C@@H]2C(=O)O` [OXACILLIN], the MIC against Staphylococcus aureus [1] is 6 µg/mL (≈ 14.9 µM); with Staphylococcus aureus [2], 0.8 µg/mL (≈ 1.99 µM); in the assay with Staphylococcus aureus [3], 12.5 µg/mL (≈ 31.1 µM); in the assay on Staphylococcus aureus [4], 0.8 µg/mL (≈ 1.99 µM); against Staphylococcus aureus [5] it was 1.5 µg/mL (≈ 3.74 µM); against Staphylococcus aureus [6], 100 µg/mL (≈ 249 µM). Further, the minimal inhibitory concentration (MIC) against Staphylococcus aureus [7] is 100 µg/mL (≈ 249 µM); in the assay on Staphylococcus aureus [8], 0.8 µg/mL (≈ 1.99 µM); in the assay with Staphylococcus aureus [9] it was more than 800 µg/mL; with Staphylococcus aureus [10], 400 µg/mL (≈ 996 µM); against Staphylococcus aureus [28], more than 800 µg/mL; in the assay on Staphylococcus aureus [29], 3 µg/mL (≈ 7.47 µM). Moreover, the MIC was more than 800 µg/mL in the assay with Staphylococcus aureus [30] and 800 µg/mL (≈ 1990 µM) against Staphylococcus aureus [31]. For the same compound, the Activity in the assay with Staphylococcus aureus [11] is 400 µg/mL; in the assay with Staphylococcus aureus [12] it was 400 µg/mL; with Staphylococcus aureus [13], 400 µg/mL; with Staphylococcus aureus [14] it was 400 µg/mL; with Staphylococcus aureus [15], 400 µg/mL; in the assay with Staphylococcus aureus [16] it was 800 µg/mL. Further, the Activity in the assay with Staphylococcus aureus [17] came to 400 µg/mL; with Staphylococcus aureus [18], 800 µg/mL; in the assay with Staphylococcus aureus [19], 800 µg/mL; with Staphylococcus aureus [20] it was 400 µg/mL; with Staphylococcus aureus [21], 100 µg/mL; in the assay with Staphylococcus aureus [22], 200 µg/mL. Moreover, the Activity in the assay with Staphylococcus aureus [23] was 200 µg/mL; in the assay with Staphylococcus aureus [24] it was 200 µg/mL; with Staphylococcus aureus [25], 800 µg/mL; in the assay with Staphylococcus aureus [26], 800 µg/mL; in the assay on Staphylococcus aureus [27], 400 µg/mL; in assay [34], 300 µg/mL. In addition, the fold reduction in CFU in the assay on Staphylococcus aureus [32] turned out to be 1000 fold. In the assay with Staphylococcus aureus [33], the result was inactive. The same compound showed an IC50 at MecA of 710 µM. The inhibition in assay [35] was 5%. The result in assay [36] was Active.

As for `CN[C@H](CC(C)C)C(=O)N[C@H]1C(=O)N[C@@H](CC(N)=O)C(=O)N[C@H]2C(=O)N[C@H]3C(=O)N[C@H](C(=O)N[C@H](C(=O)O)c4cc(O)cc(O)c4-c4cc3ccc4O)[C@H](O)c3ccc(c(Cl)c3)Oc3cc2cc(c3O[C@@H]2O[C@H](CO)[C@@H](O)[C@H](O)[C@H]2O[C@H]2C[C@](C)(N)[C@H](O)[C@H](C)O2)Oc2ccc(cc2Cl)[C@H]1O` [VANCOMYCIN], the MIC in the assay with Staphylococcus aureus [28] is 6 µg/mL (≈ 4.14 µM); with Staphylococcus aureus [29], 6 µg/mL (≈ 4.14 µM); against Staphylococcus aureus [30], more than 800 µg/mL; against Staphylococcus aureus [31], 800 µg/mL (≈ 552 µM).
